Assay results from different studies.
Effect on: cell growth or viability

| SMILES | cell line | technique | time | IC50 [µM] |
| --- | --- | --- | --- | --- |
| O=C(/C=C(/C=C/c1cccnc1)NCCCO)/C=C/c1cccnc1 | CHO-K1 | SRB | 72 h | > 75 |
| COc1cc(/C=C/C(=O)/C=C(O)/C=C/c2ccc[nH]2)ccc1O | CHO-K1 | MTT | 72 h | 24.1 |
| Brc1ccc(Nc2nc(NCc3ccccc3)nc(NCc3ccccc3)n2)cc1 | SK-BR-3 | SRB | 72 h | 20.4 |
| COc1ccc(-c2nc3ccccc3n2Cc2ccccc2)cc1OC | human Rhabdomyosarcoma cell | MTT | – | 18.4 |
| COCCCN1C(/C=C/c2cccnc2)=CC(=O)CC1c1cccnc1 (stereo not shown) | CHO-K1 | MTT | 72 h | > 75 |
| CN(C)c1ccc(-c2nc3ccccc3[nH]2)cc1 | human Rhabdomyosarcoma cell | MTT | 48 h | 50.5 |
| CN(C)c1ccc(-c2nc3ccccn3c2NC(C)(C)C)cc1 | Vero | MTT | 48 h | 87 |
| CCOc1cc(-c2nc3ccccc3[nH]2)ccc1O | human Rhabdomyosarcoma cell | MTT | 48 h | 29.4 |
| O=C(/C=C(O)/C=C/c1ccc[nH]1)/C=C/c1ccc[nH]1 | CHO-K1 | SRB | 72 h | 11.7 |
| O=C(/C=C(O)/C=C/c1cccs1)/C=C/c1c[nH]c2ccccc12 | CHO-K1 | MTT | 72 h | 5.9 |
| CCN(CC)C(=O)c1ncn2c(=O)n(C)nnc12 | D54 | resazurin | 7 days | 13 |
| Nc1ccccc1-c1nc2ccccn2c1N | Vero | MTT | 48 h | 74 |
| COc1ccccc1/C=C/CNCC(O)COc1cccc2ccccc12 (stereo not shown) | NCI-H1299 | CCK-8 | 72 h | 19.8 |
| Cc1ccc2nc(-c3ccc(N(C)C)cc3)[nH]c2c1 | human Rhabdomyosarcoma cell | MTT | 48 h | 24.3 |
| COCOc1c(OC)cc(C(=O)c2csc(-c3ccccc3)n2)cc1OC | B16-F1 | SRB | – | 0.055 |
| C=CCn1c(-c2ccc(Cl)cc2)nc2ccccc21 | human Rhabdomyosarcoma cell | MTT | – | 67.4 |
| Cn1c(-c2nnc(NC(=O)c3cc4c([nH]c5ccccc54)c(-c4ccccc4)n3)s2)cc2ccccc21 | HL-60 | MTT | 72 h | 33.2 |
| COc1cc(N2CCC(N3CCN(C)CC3)CC2)ccc1Nc1ncc(Cl)c(Nc2ccccc2S(=O)(=O)C(C)C)n1 | Rh30 | – | 72 h | 0.3 |
| Oc1ccccc1-c1nc2ccccc2[nH]1 | human Rhabdomyosarcoma cell | MTT | 48 h | 15.4 |
| COc1cc(Nc2nccc(-c3cnn4nc(OC)ccc34)n2)cc(C(F)(F)F)c1 | COR-L279 | ATP luminescence | – | 0.21 |
| CC(=O)O[C@H]1C(=O)[C@@]2(C)[C@H]([C@H](OC(=O)c3ccccc3)[C@]3(O)C[C@H](OC(=O)[C@H](O)[C@@H](NC(=O)c4ccccc4)c4ccccc4)C(C)=C1C3(C)C)[C@]1(OC(C)=O)CO[C@@H]1C[C@@H]2O | MDA-MB-436 | ATP luminescence | 72 h | 0.0099 |
| COc1cc(/C=C/C(=O)/C=C(O)/C=C/c2cccnc2)ccc1O | CHO-K1 | MTT | 72 h | 21.4 |
| COc1ccccc1/C=C/CNCC(O)COc1ccccc1 (stereo not shown) | NCI-H1299 | CCK-8 | 72 h | 33.1 |
| CC(=O)O[C@H]1C(=O)[C@@]2(C)[C@H]([C@H](OC(=O)c3ccccc3)[C@]3(O)C[C@H](OC(=O)[C@H](O)[C@@H](NC(=O)c4ccccc4)c4ccccc4)C(C)=C1C3(C)C)[C@]1(OC(C)=O)CO[C@@H]1C[C@@H]2O | human Rhabdomyosarcoma cell | MTT | 48 h | 6.13 |
| COc1cc(/C=C/c2cc(/C=C/c3cccc4cnccc34)[nH]n2)ccc1O | CHO-K1 | MTT | 72 h | 8.4 |
